Laboratory results from ChEMBL document CHEMBL1152212, “Docking study, synthesis, and in vitro evaluation of fluoro-MADAM derivatives as SERT ligands for PET imaging” (Bioorg Med Chem, 2008).

Columns and labels:
[1] = target: Sodium-dependent noradrenaline transporter (Homo sapiens, UniProt P23975); test: Displacement of [3H]nisoxetine from human cloned NET expressed in HEK293 cells; assay type: cell-based
[2] = target: Sodium-dependent dopamine transporter (Homo sapiens, UniProt Q01959); test: Displacement of [3H]GBR-12935 from human cloned DAT expressed in HEK293 cells; assay type: cell-based
[3] = Partition coefficient, log P in n-octanol/0.02 M phosphate buffer at pH 7.4; assay type: physicochemical
[4] = target: T1, Sodium-dependent serotonin transporter (Rattus norvegicus, UniProt P31652); test: Displacement of [125I]IDAM from SERT in rat brain cortex membrane; assay type: cell membranes
[5] = target: T1, Sodium-dependent serotonin transporter; test: Displacement of [3H]MADAM from SERT in rat brain cortex membrane; assay type: cell membranes
Outline: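 Paroxetine defined nonspecific binding. Bound radioactivity was collected by GF/B filtration with an ice-cold wash and beta-counted. IC50 was read graphically and Ki derived by Cheng-Prusoff. Samples run in duplicate; values are the mean of four determinations.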

[6] = target: T1, Sodium-dependent serotonin transporter
[7] = Partition coefficient, log P at pH 7.4 by reverse-phase HPLC; assay type: physicochemical; conditions: octanol/water, read-out: logP
Outline: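 Indirect log P7.4 from retention time (triplicate) on a C-18 column (5 µm, 4.6 × 150 mm) eluted with methanol/0.1 M phosphate buffer pH 7.4 (50/50) at 1 mL/min. Calibrated against seven standards dissolved in mobile phase: quinoline, phenol, benzamide, chlorpromazine, hexachlorobenzene, ADAM and MADAM. Calibration equation: y = 1.438·Ln(retention time) – 0.7301, R² 0.93.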

Sodium-dependent dopamine transporter, sequence (Q01959 whole entry): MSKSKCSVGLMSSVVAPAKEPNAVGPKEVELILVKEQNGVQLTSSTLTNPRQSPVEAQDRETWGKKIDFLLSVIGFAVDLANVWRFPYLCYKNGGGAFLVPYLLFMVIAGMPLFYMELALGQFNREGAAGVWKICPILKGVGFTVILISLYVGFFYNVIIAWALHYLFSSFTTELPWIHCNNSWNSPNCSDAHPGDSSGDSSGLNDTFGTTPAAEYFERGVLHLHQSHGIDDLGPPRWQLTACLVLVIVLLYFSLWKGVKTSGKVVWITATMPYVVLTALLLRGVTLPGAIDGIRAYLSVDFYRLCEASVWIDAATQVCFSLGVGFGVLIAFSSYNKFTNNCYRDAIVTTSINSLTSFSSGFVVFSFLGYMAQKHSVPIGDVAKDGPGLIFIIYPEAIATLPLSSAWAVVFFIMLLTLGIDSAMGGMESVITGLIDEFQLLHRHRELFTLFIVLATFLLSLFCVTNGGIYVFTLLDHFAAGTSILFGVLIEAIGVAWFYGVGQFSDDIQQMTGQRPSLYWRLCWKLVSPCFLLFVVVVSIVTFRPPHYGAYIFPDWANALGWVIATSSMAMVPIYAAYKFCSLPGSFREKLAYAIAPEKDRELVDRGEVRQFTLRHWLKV
Sodium-dependent noradrenaline transporter, sequence (P23975 whole entry): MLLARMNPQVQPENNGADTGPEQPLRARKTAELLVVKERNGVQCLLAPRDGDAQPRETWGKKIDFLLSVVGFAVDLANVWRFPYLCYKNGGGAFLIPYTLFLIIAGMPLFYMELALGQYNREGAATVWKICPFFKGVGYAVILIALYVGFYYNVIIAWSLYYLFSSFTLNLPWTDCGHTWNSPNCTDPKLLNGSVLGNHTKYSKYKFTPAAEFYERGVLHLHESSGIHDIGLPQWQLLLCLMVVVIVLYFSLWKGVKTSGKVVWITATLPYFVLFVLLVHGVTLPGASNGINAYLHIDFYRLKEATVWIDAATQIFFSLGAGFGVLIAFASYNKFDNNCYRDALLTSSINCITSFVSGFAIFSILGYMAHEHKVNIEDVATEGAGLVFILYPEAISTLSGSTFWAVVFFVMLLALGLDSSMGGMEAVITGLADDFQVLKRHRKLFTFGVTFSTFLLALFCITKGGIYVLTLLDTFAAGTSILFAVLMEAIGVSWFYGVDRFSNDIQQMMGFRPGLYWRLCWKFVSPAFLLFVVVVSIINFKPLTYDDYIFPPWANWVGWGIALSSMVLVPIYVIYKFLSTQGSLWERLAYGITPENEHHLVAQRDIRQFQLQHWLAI
T1 sequence (P31652 whole entry): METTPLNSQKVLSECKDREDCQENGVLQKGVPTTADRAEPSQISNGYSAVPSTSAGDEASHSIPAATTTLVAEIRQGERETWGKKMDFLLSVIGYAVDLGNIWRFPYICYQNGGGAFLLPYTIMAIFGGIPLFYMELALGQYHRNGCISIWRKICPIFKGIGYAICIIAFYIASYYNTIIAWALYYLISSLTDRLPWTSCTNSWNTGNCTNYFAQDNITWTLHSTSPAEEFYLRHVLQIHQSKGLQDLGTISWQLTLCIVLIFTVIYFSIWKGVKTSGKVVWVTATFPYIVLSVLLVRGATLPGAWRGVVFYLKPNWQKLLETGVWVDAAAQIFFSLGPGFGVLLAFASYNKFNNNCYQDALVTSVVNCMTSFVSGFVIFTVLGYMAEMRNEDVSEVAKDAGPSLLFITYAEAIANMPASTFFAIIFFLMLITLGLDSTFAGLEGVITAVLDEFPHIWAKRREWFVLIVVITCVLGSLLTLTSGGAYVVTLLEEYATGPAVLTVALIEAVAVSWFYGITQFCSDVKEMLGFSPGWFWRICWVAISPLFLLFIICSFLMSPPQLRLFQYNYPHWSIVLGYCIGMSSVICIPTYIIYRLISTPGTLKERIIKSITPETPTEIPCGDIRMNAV

Ki [1]	Ki [2]	Ki [4]	SMILES	Ki [5]	also measured
0.325 µM	> 1 µM	–	Cc1ccc(Sc2ccccc2CN(C)C)c(N)c1	–	logD [3]: 2.46
–	–	0.034 µM	CN(C)Cc1ccccc1Sc1ccccc1NC(=O)c1ccc(F)cc1	–	–
> 1.9 µM	> 1 µM	–	Cc1ccc(Sc2ccccc2CN(C)C)c(NCc2ccc([N+](=O)[O-])cc2)c1	0.06 µM	–
–	–	0.0009 µM	CN(C)Cc1ccccc1Sc1ccc(Cl)cc1NC(=O)c1ccc(F)cc1	–	–
–	–	–	CN(C)Cc1ccccc1Sc1ccc(I)cc1CO	–	Ki [6]: 0.0001 µM
–	–	0.193 µM	CN(C)Cc1ccccc1Sc1ccc(I)cc1NC(=O)c1ccc(F)cc1	–	–
–	–	0.008 µM	CN(C)Cc1ccccc1Sc1ccc(Br)cc1NC(=O)c1ccc(F)cc1	–	–
–	–	–	CN(C)Cc1ccccc1Sc1ccc(I)cc1N	–	logD [3]: 2.52
> 1.2 µM	> 1.5 µM	–	Cc1ccc(Sc2ccccc2CN(C)C)c(NCc2ccc(F)cc2)c1	0.0101 µM	chromatographic logD [7]: 4.7
> 5.2 µM	> 1 µM	–	Cc1ccc(Sc2ccccc2CN(C)C)c(NC(=O)c2ccc(F)cc2)c1	0.0143 µM	chromatographic logD [7]: 2.99

SMILES	Ki [1]	Ki [2]	Ki [4]	Ki [5]	also measured
CNCc1ccccc1Sc1ccc(C)cc1NC(=O)c1ccc(F)cc1	> 2.5 µM	> 1 µM	–	> 0.5 µM	–
Cc1ccc(Sc2ccccc2CN(C)C)c(NC(=O)c2ccc([N+](=O)[O-])cc2)c1	> 1 µM	> 1 µM	–	> 0.1 µM	–
CNCc1ccccc1Sc1ccc(C)cc1NCc1ccc(F)cc1	> 1 µM	> 2 µM	–	> 0.1 µM	–
